The text below walks through data of ChEMBL document CHEMBL1127424, “7-azetidinylquinolones as antibacterial agents. 2. Synthesis and biological activity of 7-(2,3-disubstituted-1-azetidinyl)-4-oxoquinoline- and -1,8-naphthyridine-3-carboxylic acids. Properties and structure-activity relationships of quinolones with an azetidine moiety” (J Med Chem, 1994).

Converted amounts (≈) assume the structure as drawn.

Data set [1] can be described thus: AUC (0-4 hr) ug/ml/h. Also on record: time < 4 hr; concentration or dose not given beside the values. In kind it is ADME, cell-free. The settings on record: plasma. In outline:
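Mice dosed once orally at 50 mg/kg; blood taken from groups of six mice at 0.5, 1, 2 and 4 h. Serum drug assayed by disk agar diffusion bioassay (Bacillus subtilis ATCC 6633 on Seed Agar, 37 °C, 18 h), giving total activity.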

Data set [2] in a line: Measured ionization constant (pKa). The settings on record: read-out: pKa1. In kind it is physicochemical. In outline:
(§1)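 Spectrophotometric titration at 20 ± 1 °C, 0.1 M ionic strength, pH varied with H2SO4 or NaOH made up in the compound stock. Absorbance followed at compound-specific wavelengths chosen from 200–400 nm scans. pKa1 and pKa2 taken as the inflection points of the two-step absorbance vs pH curve.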

Data set [3] can be described thus: Dissociation constant (pKa). The class given is physicochemical. To be noted: read-out: pKa2. The method, boiled down: as §1
Data set [4] can be described thus: HPLC capacity factor (k'). The class given is ADME. In outline: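 Ion-pair reversed-phase HPLC on ODS-2 (10 μm) at 45 °C. Mobile phase: 10 mM sodium heptanesulfonate plus 50 mM KH2PO4 (pH 3.5)–methanol 45:55, 1 mL/min. Samples at 100 μg/mL in DMF, injected in duplicate, UV 280 nm. k' = (tR − t0)/t0.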
Data set [5] is described as follows: Solubility (buffer pH 7.4). In kind it is physicochemical. To be noted: read-out: S. The method, boiled down: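 Excess solid shaken in 0.05 M phosphate buffer pH 7.4 for 24 h at 25 °C. Suspension filtered through 0.22 μm, discarding the first portion. Filtrate diluted in 0.1 N HCl or 0.1 N NaOH and read by UV at the compound's absorbance maximum.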
A further data set has as its system Bacillus cereus. Description: In vitro minimum inhibitory concentration for Bacillus cereus ATCC 11778. The class given is functional. The method, boiled down:
(§2)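 Serial 2-fold agar dilution in Mueller Hinton medium, run alongside a reference quinolone. Inoculum adjusted to 10⁸ cfu/mL; compound range 0.007–16 μg/mL.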

Another data set concerns Bacillus subtilis. Briefly: In vitro minimum inhibitory concentration for Bacillus subtilis ATCC 6633. The class given is functional. In outline:
as §2

The subject of another data set is Escherichia coli. Description: In vitro minimum inhibitory concentration for Escherichia coli ATCC 10799. The class given is functional. In outline:
as §2

For the next data set, the system named is Enterobacter cloacae. Description: In vitro minimum inhibitory concentration for Enterobacter cloacae ATCC 23355. The class given is functional.
The test system of a further data set is Klebsiella pneumoniae. Briefly: In vitro minimum inhibitory concentration to inhibit Klebsiella pneumoniae ATCC 10031. The class given is functional. The method, boiled down: as §2
The subject of data set [6] is Mus musculus. Description: Evaluation of efficacy on systemic infections Escherichia coli HM-42, after oral administration in mice. The class given is functional. In outline:
(§3)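 Single oral dose given immediately after infection, one of four doses per group, chosen from in vitro activity. Survival scored after one week. ED50 (total mg/kg protecting 50%) interpolated from survival rates.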

In data set [7] the test system is Mus musculus. Briefly: Evaluation of efficacy on systemic infections Pseudomonas aeruginosa HS-116, after oral administration in mice. The class given is functional. The method, boiled down:
as §3

Data set [8] concerns Mus musculus. Description: Evaluation of efficacy on systemic infections Staphylococcus aureus HS-93, after oral administration in mice. The class given is functional. In outline: as §3
A further data set deals with Morganella morganii. Briefly: In vitro minimum inhibitory concentration for Morganella morganii ATCC 8019. In kind it is functional. In outline: as §2
For the next data set, the system named is Proteus vulgaris. Briefly: In vitro minimum inhibitory concentration for Proteus vulgaris ATCC 8427. In kind it is functional. In outline:
as §2

Data set [9] concerns Staphylococcus epidermidis. Briefly: In vitro minimum inhibitory concentration for Staphylococcus epidermidis ATCC 155-1. The class given is functional. The method, boiled down:
as §2

The test system of another data set is Staphylococcus aureus. Description: In vitro minimum inhibitory concentration for Staphylococcus aureus ATCC 25178. The class given is functional. In outline: as §2
Another data set concerns Enterococcus faecalis. Briefly: In vitro minimum inhibitory concentration for Streptococcus faecalis ATCC 10541. The class given is functional. In outline: as §2
The next data set relates to Pseudomonas aeruginosa. Briefly: In vitro minimum inhibitory concentration for Pseudomonas aeruginosa ATCC 10145. In kind it is functional. In outline: as §2

The term AUC denotes concentration integrated over time. In general, MIC refers to the lowest concentration that inhibits growth of the organism. What is called ED50 is the dose that gives a 50% effect, or the effect in half of the subjects. As for `C[C@H]1[C@H](N)CN1c1nc2c(cc1F)c(=O)c(C(=O)O)cn2C1CC1`, the AUC in data set [1] was found to be 27200 ng·h/mL. The pKa turned out to be 6.26 in data set [2] and 8.31 in data set [3]. Further, the “Log k'” value in data set [4] is -0.0304. In addition, the solubility in data set [5] was 20.3 µg/mL (≈ 61.1 µM). Further, the MIC with Bacillus cereus amounted to 0.06 µg/mL (≈ 0.181 µM); with Bacillus subtilis, 0.03 µg/mL (≈ 0.0903 µM); against Escherichia coli, 0.03 µg/mL (≈ 0.0903 µM); against Enterobacter cloacae, 0.03 µg/mL (≈ 0.0903 µM); against Klebsiella pneumoniae, 0.03 µg/mL (≈ 0.0903 µM); in the data set on Morganella morganii, 0.03 µg/mL (≈ 0.0903 µM). For the same compound, the MIC in the data set with Proteus vulgaris amounted to 0.06 µg/mL (≈ 0.181 µM); in data set [9] it was 0.12 µg/mL (≈ 0.361 µM); in the data set with Staphylococcus aureus, 0.12 µg/mL (≈ 0.361 µM); in the data set on Enterococcus faecalis, 0.25 µg/mL (≈ 0.752 µM); in the data set on Pseudomonas aeruginosa it was 0.5 µg/mL (≈ 1.5 µM). The ED50 with Mus musculus [6] was 3.5 mg/kg; with Mus musculus [7], 95.4 mg/kg; in the data set on Mus musculus [8] it was 13.8 mg/kg.
Turning to `C[C@H]1[C@H](N)CN1c1c(F)cc2c(=O)c(C(=O)O)cn(C3CC3)c2c1F`, the AUC in data set [1] was 24500 ng·h/mL. Moreover, the pKa in data set [2] amounted to 6.13; in [3], 8.35. For the same compound, the “Log k'” value in data set [4] is reported as 0.0755. Besides, the solubility in data set [5] is 23.2 µg/mL (≈ 66.4 µM). Besides, the minimal inhibitory concentration (MIC) against Bacillus cereus was 0.06 µg/mL (≈ 0.172 µM); in the data set on Bacillus subtilis it was 0.03 µg/mL (≈ 0.0859 µM); against Escherichia coli, 0.015 µg/mL (≈ 0.0429 µM); in the data set with Enterobacter cloacae, 0.03 µg/mL (≈ 0.0859 µM); against Klebsiella pneumoniae, 0.03 µg/mL (≈ 0.0859 µM); against Morganella morganii, 0.03 µg/mL (≈ 0.0859 µM). For the same compound, the MIC against Proteus vulgaris amounted to 0.06 µg/mL (≈ 0.172 µM); in data set [9], 0.06 µg/mL (≈ 0.172 µM); in the data set on Staphylococcus aureus, 0.06 µg/mL (≈ 0.172 µM); with Enterococcus faecalis, 0.25 µg/mL (≈ 0.716 µM); against Pseudomonas aeruginosa it was 0.25 µg/mL (≈ 0.716 µM). Besides, the ED50 amounted to 2 mg/kg in the data set with Mus musculus [6], 22.1 mg/kg in the data set with Mus musculus [7] and 9 mg/kg in the data set on Mus musculus [8].
Take `C[C@@H]1[C@@H](N(C)C)CN1c1c(F)cc2c(=O)c(C(=O)O)cn(C3CC3)c2c1F`: the exposure (AUC) in [1] was found to be 23200 ng·h/mL. The pKa came to 6.08 in [2] and 8.2 in data set [3]. For the same compound, the “Log k'” value in data set [4] amounted to 0.769. The solubility in [5] was 97.1 µg/mL (≈ 257 µM). Also, the MIC against Bacillus cereus stood at 1 µg/mL (≈ 2.65 µM); against Bacillus subtilis, 0.015 µg/mL (≈ 0.0397 µM); with Escherichia coli, 0.25 µg/mL (≈ 0.662 µM); with Enterobacter cloacae, 0.12 µg/mL (≈ 0.318 µM); with Klebsiella pneumoniae, 0.06 µg/mL (≈ 0.159 µM); in the data set on Morganella morganii it was 0.25 µg/mL (≈ 0.662 µM). Also, the MIC is 0.25 µg/mL (≈ 0.662 µM) in the data set on Proteus vulgaris; 0.06 µg/mL (≈ 0.159 µM) in [9]; 0.12 µg/mL (≈ 0.318 µM) against Staphylococcus aureus; 1 µg/mL (≈ 2.65 µM) in the data set with Enterococcus faecalis; 2 µg/mL (≈ 5.3 µM) against Pseudomonas aeruginosa. Besides, the values for the ED50 with Mus musculus [6], with Mus musculus [7] and in the data set on Mus musculus [8] were 3.1 mg/kg, 164 mg/kg and 17.9 mg/kg, respectively.
As for `CN(C)C1(C)CN(c2c(F)cc3c(=O)c(C(=O)O)cn(C4CC4)c3c2F)C1`, the values for the pKa in [2] and in [3] were 6.05 and 8.12, respectively. For the same compound, in [4], the “Log k'” value was 0.604. For the same compound, the solubility in data set [5] came to 23.6 µg/mL (≈ 62.5 µM).
The like results for `NC1CN(c2c(F)cc3c(=O)c(C(=O)O)cn(C4CC4)c3c2F)C1` were, in that order, 6.12, 8.2, -0.0438 and 1.8 µg/mL (≈ 5.37 µM).
For `C[C@@H]1[C@@H](N(C)C)CN1c1cc2c(cc1F)c(=O)c(C(=O)O)cn2C1CC1`, the area under the curve (AUC) in data set [1] was found to be 12100 ng·h/mL. Besides, the figures for the pKa in [2] and in data set [3] were 6.29 and 7.9, respectively. Further, the “Log k'” value in data set [4] turned out to be 0.668. Also, the solubility in data set [5] was found to be 96.3 µg/mL (≈ 268 µM). In addition, the MIC against Bacillus cereus was 0.5 µg/mL (≈ 1.39 µM); against Bacillus subtilis, 0.06 µg/mL (≈ 0.167 µM); in the data set with Escherichia coli, 0.5 µg/mL (≈ 1.39 µM); with Enterobacter cloacae, 0.5 µg/mL (≈ 1.39 µM); against Klebsiella pneumoniae, 0.06 µg/mL (≈ 0.167 µM); with Morganella morganii it was 0.5 µg/mL (≈ 1.39 µM). The minimum inhibitory concentration (MIC) against Proteus vulgaris is 0.5 µg/mL (≈ 1.39 µM); in data set [9] it was 0.12 µg/mL (≈ 0.334 µM); against Staphylococcus aureus it was 0.25 µg/mL (≈ 0.696 µM); in the data set with Enterococcus faecalis it was 4 µg/mL (≈ 11.1 µM); against Pseudomonas aeruginosa, 4 µg/mL (≈ 11.1 µM). The ED50 with Mus musculus [6] was 4.5 mg/kg; in the data set with Mus musculus [7] it was 135 mg/kg; in the data set on Mus musculus [8] it was 62.1 mg/kg.
